The structures appear in SMILES notation. pIC50: −log10 of the molar value. Calls of active or inactive are those of the source. The calls are words filed in the database; no cut-off is given here.

The test system of data set [1] is Mus musculus. Description: Renoprotective activity in db/db mouse assessed as reduction in loss of foot processes at 1 to 2 mg/kg, ip administered trice per week for 12 consecutive weeks measured at 11 weeks post dose by TEM microscopic analysis. The class given is functional, organism-based. The procedure, abridged:
(§1)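 Male db/db mice (8 weeks old) were dosed i.p. three times weekly for 12 weeks in 5% Tween-80/0.9% saline, n = 6. Kidney tissue was fixed in 3% glutaraldehyde, cut into 80 nm ultrathin sections and examined by TEM. GBM thickness was measured at 30 random locations from three sections per kidney and averaged per mouse.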

Data set [2] in a line: Drug metabolism in PBS buffer at 100 uM after 8 hrs by HPLC analysis. It is filed as physicochemical. To be noted: read-out: Drug metabolism. The procedure, abridged: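 Substrate incubated in PBS, pH 7.4, at 37 °C for 8 h; conversion measured by HPLC.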
For data set [3], the target named is Kelch-like ECH-associated protein 1 (Homo sapiens) (UniProt Q14145). Description: Inhibition of Keap1/Nrf2 (unknown origin) interaction transfected in HEK293 cells assessed as increase in nuclear to cytosolic Nfr2 ratio after 48 hrs by Western blot analysis. It is filed as cell-based. The procedure, abridged: (§2)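 HEK293 cells grown in high-glucose DMEM with 10% FBS were treated in triplicate at 200 or 1000 nM for 48 h. Nuclear and cytosolic Nrf2, HO-1 and cytoplasmic NQO1 were measured by western blot with specific antibodies, with TBP and β-actin among the probed proteins. The nuclear/cytosolic Nrf2 ratio was derived from these blots. Three independent experiments, mean ± SD.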
Chain of Kelch-like ECH-associated protein 1 (Homo sapiens) (Q14145 whole entry): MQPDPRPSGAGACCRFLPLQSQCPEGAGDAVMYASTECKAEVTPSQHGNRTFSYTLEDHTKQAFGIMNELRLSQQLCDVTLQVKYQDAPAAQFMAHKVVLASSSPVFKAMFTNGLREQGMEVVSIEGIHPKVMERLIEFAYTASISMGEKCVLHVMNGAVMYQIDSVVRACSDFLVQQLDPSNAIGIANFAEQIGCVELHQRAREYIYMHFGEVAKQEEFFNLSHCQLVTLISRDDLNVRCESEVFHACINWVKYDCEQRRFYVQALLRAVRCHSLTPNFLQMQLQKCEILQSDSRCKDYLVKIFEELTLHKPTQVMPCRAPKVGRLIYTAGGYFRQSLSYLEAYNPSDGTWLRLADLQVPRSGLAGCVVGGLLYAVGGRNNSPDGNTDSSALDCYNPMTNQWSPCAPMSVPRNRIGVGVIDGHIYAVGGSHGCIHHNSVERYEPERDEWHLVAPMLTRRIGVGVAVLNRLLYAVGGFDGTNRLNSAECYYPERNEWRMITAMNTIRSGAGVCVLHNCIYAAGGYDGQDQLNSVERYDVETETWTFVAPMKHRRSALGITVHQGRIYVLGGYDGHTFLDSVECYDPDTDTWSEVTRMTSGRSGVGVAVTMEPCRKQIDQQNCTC
For orientation: A western blot detects proteins with antibodies after separation by electrophoresis.

The target of data set [4] is Voltage-gated inwardly rectifying potassium channel KCNH2 (Homo sapiens, UniProt Q12809). Description: Inhibition of human ERG expressed in CHO cells at -80 mV holding potential by patch clamp assay. It is filed as cell-based. A general note: In patch-clamp work, channel activity is measured electrically.
Chain of Voltage-gated inwardly rectifying potassium channel KCNH2 (Q12809 whole entry): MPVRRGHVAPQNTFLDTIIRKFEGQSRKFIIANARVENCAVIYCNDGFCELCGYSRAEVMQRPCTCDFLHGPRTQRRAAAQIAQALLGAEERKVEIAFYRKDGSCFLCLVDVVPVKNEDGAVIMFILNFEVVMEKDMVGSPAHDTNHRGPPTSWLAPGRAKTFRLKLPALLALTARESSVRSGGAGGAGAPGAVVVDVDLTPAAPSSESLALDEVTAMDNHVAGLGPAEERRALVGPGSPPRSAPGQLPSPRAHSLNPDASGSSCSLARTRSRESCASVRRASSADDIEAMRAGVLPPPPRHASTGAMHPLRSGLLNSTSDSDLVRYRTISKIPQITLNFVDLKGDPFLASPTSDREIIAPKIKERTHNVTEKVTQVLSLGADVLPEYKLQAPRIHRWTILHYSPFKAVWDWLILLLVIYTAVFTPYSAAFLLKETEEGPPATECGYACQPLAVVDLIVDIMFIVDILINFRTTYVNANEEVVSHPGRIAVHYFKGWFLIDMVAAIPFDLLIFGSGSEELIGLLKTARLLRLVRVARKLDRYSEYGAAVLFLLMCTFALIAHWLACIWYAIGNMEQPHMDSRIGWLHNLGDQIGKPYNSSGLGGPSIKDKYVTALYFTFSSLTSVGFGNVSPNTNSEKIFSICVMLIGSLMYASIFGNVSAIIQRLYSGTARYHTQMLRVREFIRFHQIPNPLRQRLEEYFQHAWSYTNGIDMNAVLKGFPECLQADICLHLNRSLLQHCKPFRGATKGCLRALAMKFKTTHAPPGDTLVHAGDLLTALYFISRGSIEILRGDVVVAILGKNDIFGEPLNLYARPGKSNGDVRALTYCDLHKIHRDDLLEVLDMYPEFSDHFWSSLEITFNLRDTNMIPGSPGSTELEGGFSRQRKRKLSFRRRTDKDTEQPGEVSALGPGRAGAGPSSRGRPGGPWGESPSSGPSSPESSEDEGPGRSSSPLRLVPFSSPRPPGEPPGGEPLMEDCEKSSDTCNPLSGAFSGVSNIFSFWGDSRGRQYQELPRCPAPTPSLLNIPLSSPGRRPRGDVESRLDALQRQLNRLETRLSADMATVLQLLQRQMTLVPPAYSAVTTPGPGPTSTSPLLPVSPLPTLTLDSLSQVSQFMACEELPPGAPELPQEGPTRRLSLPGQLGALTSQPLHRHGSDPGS
In data set [5] the test system is Mus musculus. Description: Anti-diabetic nephropathic activity in db/db mouse assessed as reduction in plasma urea nitrogen levels at 1 to 2 mg/kg, ip administered thrice per week for 12 consecutive weeks measured 11 weeks post dose. The class given is functional, organism-based. The procedure, abridged:
(§3)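 Male db/db mice, 8 weeks old, randomized; ip vehicle (5% Tween-80 in 0.9% saline) or drug three times weekly for 12 weeks, n = 6 per group. After 11 weeks, 24 h urine collected for volume, albumin and creatinine, with UACR calculated; blood then sampled for plasma BUN and uric acid. Mean ± SD, one-way ANOVA with Tukey test.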

Data set [6] can be described thus: Drug level in Sprague-Dawley rat kidney at 30 mg/kg, ip measured at 10 mins by LC-MS/MS analysis. The class given is ADME, organism-based. To be noted: read-out: Drug uptake. The procedure, abridged: (§4)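 Rats given a single ip injection, 20 mg/kg (0.04 mmol) of CDDO-Me or 30 mg/kg (0.04 mmol) of the prodrug; heart, kidney and liver collected over time; parent compound and liberated CDDO-Me measured by LC-MS/MS.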

Data set [7] deals with Kelch-like ECH-associated protein 1 (Homo sapiens) (UniProt Q14145). Description: Inhibition of Keap1/Nrf2 (unknown origin) interaction transfected in HEK293 cells assessed as increase in cytosolic NQO1 levels after 48 hrs by Western blot analysis. The class given is cell-based. The procedure, abridged:
as §2

Data set [8] is described as follows: Drug level in Sprague-Dawley rat liver at 30 mg/kg, ip measured at 90 mins by LC-MS/MS analysis. It is filed as ADME, organism-based. The conditions noted are these: read-out: Drug uptake. The procedure, abridged: as §4
Data set [9] has as its system Mus musculus. Description: Renoprotective activity in db/db mouse assessed as reduction in fused podocytes at 1 to 2 mg/kg, ip administered trice per week for 12 consecutive weeks measured at 11 weeks post dose by TEM microscopic analysis. It is filed as functional, organism-based. The procedure, abridged: as §1
The test system of data set [10] is Mus musculus. Description: Antidiabetic nephropathic activity in db/db mouse assessed as reduction in 24 hrs urine volume at 1 to 2 mg/kg, ip administered thrice per week for 12 consecutive weeks measured at 11 weeks post dose. It is filed as functional, organism-based. The procedure, abridged:
as §3

Data set [11] concerns Mus musculus. Description: Cardioprotective activity in C57BL/6 db/db mouse assessed as reduction in apoptotic cardiomyocyte levels at 1 to 2 mg/kg, ip administered for 12 weeks by TUNNEL assay. It is filed as functional, organism-based. The procedure, abridged: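 db/db mice, 8 weeks old, with C57BL/6 controls; ip vehicle or drug for 12 weeks, n = 6 per group. Heart sections (5 μm) from paraformaldehyde-fixed, paraffin-embedded tissue analysed by TUNEL; percentage of apoptotic cardiomyocytes from three sections per mouse; mean ± SD from two separate experiments.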

The subject of data set [12] is Mus musculus. Description: Toxicity in db/db mouse assessed as effect on water consumption at 0.65 mg/kg, ip administered trice per week for 12 consecutive weeks measured every other day. It is filed as organism-based. The conditions noted are these: in vivo. The procedure, abridged: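 Male db/db mice (8 weeks old, specific pathogen-free, normal chow and filtered water ad libitum) were randomized and dosed i.p. three times weekly for 12 consecutive weeks; vehicle was 5% Tween-80 in 0.9% saline. Body weight and food and water consumption were recorded every other day.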

A short description of data set [13]: Drug level in Sprague-Dawley rat heart at 20 mg/kg, ip measured at 90 mins by LC-MS/MS analysis. The class given is ADME, organism-based. To be noted: read-out: Drug uptake. The procedure, abridged: as §4
A short description of data set [14]: Drug level in Wistar rat plasma treated with 1-Hydroxyl-2-cyano-3-(4-(methyl-L-glutaminate-N5-yl)-benzyloxy)-12-oxo-oleana-2(3),9(11)-dien-28-oic Acid Methyl Ester assessed as GGT-mediated metabolite formation at 100 uM after 8 hrs by HPLC analysis. It is filed as ADME. The procedure, abridged:
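Plasma, and kidney and liver homogenates in PBS, from three Wistar rats; substrate added at 100 μM at 37 °C; metabolite measured by HPLC every 60 min for 8 h; mean ± SD of three experiments.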

In data set [15] the test system is Mus musculus. Description: Renoprotective activity in db/db mouse assessed as reduction in thickening of capillary walls in glomeruli at 0.65 mg/kg, ip administered trice per week for 12 consecutive weeks measured at 11 weeks post dose by H/E-staining based microscopic analysis. It is filed as functional, organism-based. The procedure, abridged:
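Male db/db mice, 8 weeks old, were randomized and dosed i.p. three times weekly for 12 weeks (vehicle: 5% Tween-80 in 0.9% saline; n = 6 per group). Kidneys were fixed in 4% PFA and paraffin-embedded. 5 μm sections were stained with HE, PAS or Masson's trichrome and examined at ×400.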

Data set [16] has as its system Mus musculus. Description: Anti-diabetic nephropathic activity in db/db mouse assessed as reduction in plasma uric acid levels at 0.65 mg/kg, ip administered trice per week for 12 consecutive weeks measured at 11 weeks post dose. It is filed as functional, organism-based. The procedure, abridged: as §3
Data set [17] has as its system Mus musculus. Description: Renoprotective activity in db/db mouse assessed as reduction in glomerular basement thickening at 0.65 mg/kg, ip administered trice per week for 12 consecutive weeks measured at 11 weeks post dose by TEM microscopic analysis. The class given is functional, organism-based. The procedure, abridged: as §1
Data set [18] addresses Kelch-like ECH-associated protein 1 (Homo sapiens) (UniProt Q14145). Description: Inhibition of Keap1/Nrf2 (unknown origin) interaction transfected in HEK293 cells assessed as increase in cytosolic NQO1 levels at 200 to 1000 nM after 48 hrs by Western blot analysis. It is filed as cell-based. The procedure, abridged: as §2
The subject of data set [19] is Mus musculus. Description: Renoprotective activity in db/db mouse assessed as reduction in loss of foot processes at 0.65 mg/kg, ip administered trice per week for 12 consecutive weeks measured at 11 weeks post dose by TEM microscopic analysis. The class given is functional, organism-based. The procedure, abridged:
as §1

Data set [20] is described as follows: Drug level in Sprague-Dawley rat kidney at 20 mg/kg, ip measured at 90 mins by LC-MS/MS analysis. It is filed as ADME, organism-based. To be noted: read-out: Drug uptake. The procedure, abridged:
as §4

The subject of data set [21] is Mus musculus. Description: Anti-diabetic nephropathic activity in db/db mouse assessed as reduction in plasma urea nitrogen levels at 0.65 mg/kg, ip administered trice per week for 12 consecutive weeks measured 11 weeks post dose. The class given is functional, organism-based. The procedure, abridged: as §3
Data set [22] concerns the target Kelch-like ECH-associated protein 1 (Homo sapiens) (UniProt Q14145). Description: Inhibition of Keap1/Nrf2 (unknown origin) interaction transfected in HEK293 cells assessed as increase in nuclear to cytosolic Nfr2 ratio at 200 to 1000 nM after 48 hrs by Western blot analysis. The class given is cell-based. The procedure, abridged:
as §2

In data set [23] the test system is Mus musculus. Description: Renoprotective activity in db/db mouse assessed as reduction in fused podocytes at 0.65 mg/kg, ip administered trice per week for 12 consecutive weeks measured at 11 weeks post dose by TEM microscopic analysis. It is filed as functional, organism-based. The procedure, abridged: as §1

One may read the pIC50 as the negative decadic logarithm of the IC50, by convention in mol/L. A lower pIC50 goes with a large IC50. In the case of `COC(=O)[C@@H](N)CCC(=O)Nc1ccc(COC2=C(C#N)[C@H](O)[C@]3(C)C4=CC(=O)[C@@H]5[C@@H]6CC(C)(C)CC[C@]6(C(=O)OC)CC[C@@]5(C)[C@]4(C)CC[C@H]3C2(C)C)cc1`, the result in [1], in [5], in data set [9], in [10] and in data set [11] was Active. For the same compound, the degraded at 8 h, 100 µM in [2] is 20%. The inhibition result in data set [3] and in data set [7] was “Dose-dependent effect” each time. The pIC50 in data set [4] is under 3.70. Moreover, in data set [6], the concentration at 10 min is 1230 ng/g. Further, the concentration at 1.5 h in data set [8] is 6040 ng/g.
On to `COC(=O)[C@]12CCC(C)(C)C[C@H]1[C@H]1C(=O)C=C3[C@@]4(C)C=C(C#N)C(=O)C(C)(C)[C@@H]4CC[C@@]3(C)[C@]1(C)CC2` [BARDOXOLONE METHYL], for which, in data set [12], the Activity entry is “Non-Toxic”. In addition, the concentration at 1.5 h in [13] stood at 1580 ng/g; in [20] it was 4520 ng/g. Moreover, the Drug metabolism entry in data set [14] is listed as “Metabolite_Detected”. Further, the outcome in data set [15], in [16], in [17], in data set [19], in [21] and in data set [23] was Active. The inhibition entry in data set [18] and in data set [22] was “Active” throughout.
